Four compounds from ChEMBL document CHEMBL4699617, “Rational Design of Right-Handed Heterogeneous Peptidomimetics as Inhibitors of Protein-Protein Interactions” (J Med Chem, 2020) can be followed below.

Activity calls are given as the source filed them. The rule behind the calls is not given here.

For assay [1], the target named is T1, E3 ubiquitin-protein ligase Mdm2 (Homo sapiens, UniProt Q00987). The assay is described as follows: Inhibition of MDM2 in human U2OS cells assessed as increase in p21 expression at 30 uM incubated for 16 hrs by Western blot analysis. Format: cell-based. The gist of the method: (§1)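 U2OS osteosarcoma cells carrying endogenous wild-type p53, treated at 30 μM for 16 h. Cells lysed in Tris-HCl pH 8.0/150 mM NaCl/0.5% NP-40 with PMSF and protease inhibitors, spun 14,000g, 10 min, 4 °C. Supernatant boiled in Laemmli buffer, run on SDS-PAGE and immunoblotted for p53 pathway markers.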
Target sequence in this assay (Q00987 whole entry, looked up): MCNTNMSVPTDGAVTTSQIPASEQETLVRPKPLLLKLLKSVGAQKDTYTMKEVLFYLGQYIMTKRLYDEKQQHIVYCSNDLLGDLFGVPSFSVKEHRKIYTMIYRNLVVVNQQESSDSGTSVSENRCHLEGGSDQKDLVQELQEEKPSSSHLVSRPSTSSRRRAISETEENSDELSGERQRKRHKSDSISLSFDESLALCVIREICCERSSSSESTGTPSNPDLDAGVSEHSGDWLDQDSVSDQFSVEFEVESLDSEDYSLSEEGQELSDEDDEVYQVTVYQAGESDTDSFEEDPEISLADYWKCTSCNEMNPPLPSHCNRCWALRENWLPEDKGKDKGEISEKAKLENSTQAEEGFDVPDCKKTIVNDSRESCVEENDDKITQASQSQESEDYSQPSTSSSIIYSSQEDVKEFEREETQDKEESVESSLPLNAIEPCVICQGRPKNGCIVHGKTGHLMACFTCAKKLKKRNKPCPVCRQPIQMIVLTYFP

Assay [2] deals with T1, E3 ubiquitin-protein ligase Mdm2. Nature of the assay: Inhibition of MDM2 in human U2OS cells assessed as increase in p53 expression at 30 uM incubated for 16 hrs by Western blot analysis. The assay is classed as cell-based. The gist of the method: as §1
Target sequence in this assay (Q00987 whole entry, looked up): as above
The target is the same in assay [3]. Nature of the assay: Binding affinity to human recombinant MDM2 (1 to 150 residue) expressed in Escherichia coli using presence of FITC-labelled compound by fluorescence polarization assay. On the technique in general: In fluorescence polarisation assays a small probe gives low polarisation when free and higher when bound to something large.
Target sequence in this assay (Q00987 whole entry): as the sequence (Q00987 whole entry, looked up) above
The target is the same in assay [4]. Nature of the assay: Inhibition of MDM2 in human U2OS cells assessed as increase in MDM2 expression at 30 uM incubated for 16 hrs by Western blot analysis. The assay is classed as cell-based. The gist of the method: as §1
Target sequence in this assay (Q00987 whole entry, looked up): as above

The term IC50 denotes the concentration that inhibits the measured activity by half.

As to `CC(C)C[C@H](NC(=O)CN(C[C@@H]1CCCCNC(=O)CC[C@H](NC(=O)CN(C[C@H](Cc2ccccc2)NC(=O)[C@@H](NC(=O)CCc2ccccc2)[C@@H](C)O)S(C)(=O)=O)C(=O)N[C@@H](Cc2ccc(O)cc2)CN(S(=O)(=O)c2ccc3ccccc3c2)CC(=O)N[C@@H](C)C(=O)N1)S(=O)(=O)CC(C)C)C(=O)N[C@@H](CO)CN(CC(=O)N[C@@H](C)C(N)=O)S(C)(=O)=O`, in assay [1], the “p21 expression increase (active/inactive call)” value is “Active”. Further, in assay [2], the “p53 expression increase (activity call)” value is “Active”. For the same compound, the IC50 in assay [3] turned out to be 9.4 µM. Further, the “Increase in MDM2 expression (active/inactive)” value (shortened to “Increase … (active/inactive)”) in assay [4] was “Active”.

With `CC(=O)N[C@H](C(=O)N[C@@H](Cc1ccccc1)CN(CC(=O)N[C@H]1CCC(=O)NCCCC[C@@H](CN(CC(=O)N[C@@H](CC(C)C)C(=O)N[C@@H](CO)CN(CC(=O)N[C@@H](C)C(N)=O)S(C)(=O)=O)S(C)(=O)=O)NC(=O)[C@H](C)NC(=O)CN(S(=O)(=O)c2ccc3ccccc3c2)C[C@H](Cc2ccc(O)cc2)NC1=O)S(C)(=O)=O)[C@@H](C)O`, in assay [1], the “p21 expression increase (active/inactive call)” value is “Active”. In assay [2], the “p53 expression increase (activity call)” value was “Active”. Moreover, in assay [3], the IC50 is 9 µM. The “Increase … (active/inactive)” value in assay [4] is “Active”.

`CC(=O)N[C@H](C(=O)N[C@@H](Cc1ccccc1)CN(CC(=O)N[C@H]1CCC(=O)NCCCC[C@@H](CN(CC(=O)N[C@@H](CC(C)C)C(=O)N[C@@H](CO)CN(CC(=O)N[C@@H](C)C(N)=O)S(C)(=O)=O)S(=O)(=O)CC(C)C)NC(=O)[C@H](C)NC(=O)CN(S(=O)(=O)c2ccc3ccccc3c2)C[C@H](Cc2ccc(O)cc2)NC1=O)S(C)(=O)=O)[C@@H](C)O`: in assay [1], the “p21 expression increase (active/inactive call)” value was “Active”. The “p53 expression increase (activity call)” value in assay [2] was “Active”. In assay [3], the IC50 came out at 11.7 µM. Besides, in assay [4], the “Increase … (active/inactive)” value is “Active”.

`CC(=O)N[C@H](C(=O)N[C@@H](Cc1c[nH]c2ccccc12)CN(CC(=O)N[C@H]1CCC(=O)NCCCC[C@@H](CN(CC(=O)N[C@@H](CC(C)C)C(=O)N[C@@H](CO)CN(CC(=O)N[C@@H](C)C(N)=O)S(C)(=O)=O)S(=O)(=O)CC(C)C)NC(=O)[C@H](C)NC(=O)CN(S(=O)(=O)c2ccc3ccccc3c2)C[C@H](Cc2ccc(O)cc2)NC1=O)S(C)(=O)=O)[C@@H](C)O`: in assay [1], the “p21 expression increase (active/inactive call)” value is “Active”. Further, in assay [2], the “p53 expression increase (activity call)” value was “Active”. The “Increase … (active/inactive)” value in assay [4] was “Active”.
